Experimental data as given in ChEMBL document CHEMBL1800043, “(-)-Duryne and its homologues, cytotoxic acetylenes from a marine Sponge Petrosia sp” (J Nat Prod, 2011).
pIC50: −log10 of the molar value.

Tested on: HeLa
Experiment: Cytotoxicity against human HeLa cells after 72 hrs by MTT assay
Format: functional, cell-based
In short: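 HeLa cells grown in DMEM with 10% FBS, 2 μg/mL gentamycin and 2 μg/mL antibiotic-antimycotic at 37 °C under 5% CO2. Seeded at 1 × 10^4 cells/mL and preincubated 24 h. Sample added, then incubated 72 h. MTT (1 mg/mL saline) added for 3 h. Supernatant discarded, formazan dissolved in DMSO, absorbance read for IC50. Adriamycin was the positive control.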

| SMILES | pIC50 |
| --- | --- |
| C#C[C@H](O)/C=C/CCCCCCCCC/C=C\CCCCCCCCC/C=C/[C@@H](O)C#C | 6.30 |
| C#C[C@H](O)/C=C/CCCCCCCCC/C=C\CCCCCCCCCCC/C=C/[C@@H](O)C#C | 6.59 |
| C#C[C@H](O)/C=C/CCCCC/C=C\CCCC/C=C\CCCCCCCCC/C=C/[C@@H](O)C#C | 6.59 |
| C#C[C@H](O)/C=C/CCCCCCC/C=C\CCCC/C=C\CCCCCCCCC/C=C/[C@@H](O)C#C | 7.00 |
| C#C[C@H](O)/C=C/CCCCCCCCC/C=C\CCCC/C=C\CCCCCCCCC/C=C/[C@@H](O)C#C | 7.10 |
| C#C/C=C\[C@@H](O)CCCCCCCCCCC/C=C\CCCCCCCCC/C=C/[C@@H](O)C#C | 6.47 |
| COc1cccc2c1C(=O)c1c(O)c3c(c(O)c1C2=O)C[C@@](O)(C(=O)CO)C[C@@H]3O[C@H]1C[C@H](N)[C@H](O)[C@H](C)O1 [DOXORUBICIN] | 5.79 |
